According to ChEMBL document CHEMBL4270541, “Synthesis and antimicrobial evaluation of amino sugar-based naphthoquinones and isoquinoline-5,8-diones and their halogenated compounds” (Eur J Med Chem, 2018):

How the values were obtained:
Klebsiella pneumoniae = assay: Antimicrobial activity against Klebsiella pneumoniae INCQS 00083 ATCC 4352 assessed as zone of inhibition at 5 mg/ml after 18 to 24 hrs by disc diffusion method; assay type: functional; details: read-out: IZ
[1] = tested on: Staphylococcus epidermidis; assay: Antimicrobial activity against Staphylococcus epidermidis INCQS 00016 ATCC 12228 assessed as zone of inhibition at 5 mg/ml after 18 to 24 hrs by disc diffusion method; assay type: functional; details: ATCC 12228 INCQS 00016, read-out: IZ
Staphylococcus simulans = assay: Antimicrobial activity against Staphylococcus simulans INCQS 00254 ATCC 27851 assessed as zone of inhibition at 5 mg/ml after 18 to 24 hrs by disc diffusion method; assay type: functional; details: read-out: IZ
Pseudomonas aeruginosa = assay: Antimicrobial activity against Pseudomonas aeruginosa INCQS 00099 ATCC 27853 assessed as zone of inhibition at 5 mg/ml after 18 to 24 hrs by disc diffusion method; assay type: functional; details: read-out: IZ
Escherichia coli = assay: Antimicrobial activity against Escherichia coli INCQS 00033 ATCC 25922 assessed as zone of inhibition at 5 mg/ml after 18 to 24 hrs by disc diffusion method; assay type: functional; details: ATCC 25922 INCQS 00033, read-out: IZ
Staphylococcus aureus [2] = assay: Antimicrobial activity against methicillin-resistant Staphylococcus aureus BMB9393 assessed as zone of inhibition at 5 mg/ml after 18 to 24 hrs by disc diffusion method; assay type: functional; details: read-out: IZ
Enterococcus faecalis = assay: Antimicrobial activity against Enterococcus faecalis INCQS 00234 ATCC 29212 assessed as zone of inhibition at 5 mg/ml after 18 to 24 hrs by disc diffusion method; assay type: functional; details: ATCC 29212 INCQS 00234, read-out: IZ
Proteus mirabilis = assay: Antimicrobial activity against Proteus mirabilis INCQS 00095 ATCC 15290 assessed as zone of inhibition at 5 mg/ml after 18 to 24 hrs by disc diffusion method; assay type: functional; details: read-out: IZ
[3] = Hemolytic activity against human erythrocytes assessed as hemolysis at 200 ug/ml after 3 hrs by spectrophotometric analysis relative to control; assay type: ADME, cell-based, Erythrocyte; details: read-out: Activity
How it was run: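 Erythrocytes collected in citrate tubes, washed three times with PBS pH 7.4 by centrifugation and resuspended in PBS. Incubated with compounds at 200 µg/mL for 3 h at 37°C. Released hemoglobin was read in the supernatant at 545 nm against 1% Triton X-100 (complete lysis) and 1% DMSO (negative control). Below 10% hemolysis was taken as hemocompatible. Three independent experiments.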

Staphylococcus aureus [4] = assay: Antimicrobial activity against Staphylococcus aureus INCQS 00015 ATCC 25923 assessed as zone of inhibition at 5 mg/ml after 18 to 24 hrs by disc diffusion method; assay type: functional; details: read-out: IZ

| SMILES | zone of inhibition at 5000 µg/mL (Klebsiella pneumoniae) [mm] | zone of inhibition at 5000 µg/mL [1] [mm] | zone of inhibition at 5000 µg/mL (Staphylococcus simulans) [mm] | zone of inhibition at 5000 µg/mL (Pseudomonas aeruginosa) [mm] | zone of inhibition at 5000 µg/mL (Escherichia coli) [mm] | zone of inhibition at 5000 µg/mL (Staphylococcus aureus [2]) [mm] | zone of inhibition at 5000 µg/mL (Enterococcus faecalis) [mm] | zone of inhibition at 5000 µg/mL (Proteus mirabilis) [mm] | hemolysis at 3 h, 200 ug/ml [3] [%] | zone of inhibition at 5000 µg/mL (Staphylococcus aureus [4]) [mm] |
| --- | --- | --- | --- | --- | --- | --- | --- | --- | --- | --- |
| COC(=O)c1c(C)nc(C)c2c1C(=O)C=C(NC[C@H]1O[C@@H](OC)[C@@H]3OC(C)(C)O[C@@H]31)C2=O | 0 | 0 | 0 | 0 | 0 | 0 | 0 | 0 | < 10 | 0 |
| CC1(C)O[C@H]2[C@@H](O1)[C@@H](CNC1=CC(=O)c3ccccc3C1=O)O[C@@H]1OC(C)(C)O[C@@H]12 | 0 | 0 | 0 | 0 | 0 | 0 | 0 | 0 | < 10 | 0 |
| COC(=O)c1c(C)nc(C)c2c1C(=O)C(Br)=C(NC[C@H]1O[C@@H]3OC(C)(C)O[C@@H]3[C@H]3OC(C)(C)O[C@H]31)C2=O | 0 | 0 | 0 | 0 | 0 | 0 | 0 | 0 | < 10 | 0 |
| CC1(C)O[C@H]2[C@@H](O1)[C@@H](CNC1=C(Br)C(=O)c3ccccc3C1=O)O[C@@H]1OC(C)(C)O[C@@H]12 | 0 | 0 | 0 | 0 | 0 | 0 | 0 | 0 | 10.1 to 14.4 | 0 |
| COC(=O)c1c(C)nc(C)c2c1C(=O)C(Cl)=C(NC[C@H]1O[C@@H]3OC(C)(C)O[C@@H]3[C@H]3OC(C)(C)O[C@H]31)C2=O | 0 | 0 | 0 | 0 | 0 | 0 | 0 | 0 | < 10 | 0 |
| O=C(O)c1cn(C2CC2)c2cc(N3CCNCC3)c(F)cc2c1=O [CIPROFLOXACIN] | 27 |  |  | 36 | 35 |  |  | 28 |  |  |
| COC(=O)c1c(C)nc(C)c2c1C(=O)C(Cl)=C(NC[C@H]1O[C@@H](OC)[C@@H]3OC(C)(C)O[C@@H]31)C2=O | 0 | 0 | 0 | 0 | 0 | 0 | 0 | 0 | < 10 | 0 |
| CO[C@@H]1O[C@H](CNC2=CC(=O)c3ccccc3C2=O)[C@H]2OC(C)(C)O[C@@H]12 | 0 | 0 | 0 | 0 | 0 | 0 | 0 | 0 | < 10 | 0 |
| COC(=O)c1c(C)nc(C)c2c1C(=O)C=C(N)C2=O | 0 | 0 | 0 | 0 | 0 | 0 | 0 | 0 | < 10 | 0 |
| CC1(C)O[C@H]2O[C@H](CNC3=CC(=O)c4ccccc4C3=O)[C@H](O)[C@H]2O1 | 0 | 0 | 0 | 0 | 0 | 0 | 0 | 0 | < 10 | 0 |
